Legend:
K562 [1] = experiment: Antiproliferative activity against human K562 cells assessed as total growth inhibition; type: functional
In short: (§1)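 NCI five-dose testing across the 58-line panel gives GI50, TGI and LC50 for each line. Subpanel lines report mean GI50 for each of the nine cancer types.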

[2] = tested on: Panel breast (Carcinoma cell lines); experiment: Antiproliferative activity against human Panel breast (6 Carcinoma cell lines) assessed as reduction in mean cell growth; type: functional; in short: as §1
HCT-15 [3] = experiment: Antiproliferative activity against human HCT-15 cells assessed as reduction in cell growth; type: functional; in short: as §1
HCC 2998 = experiment: Antiproliferative activity against human HCC 2998 cells assessed as inhibition of cell growth at 10 uM; type: functional
In short: (§2)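 NCI 58-cell-line screen covering leukemia, NSCLC, colon, CNS, melanoma, ovarian, renal, prostate and breast lines. Compounds given once at […] (micromolar per the line). Percent inhibition taken as 100 minus growth percent. Panel line reports the mean over all 58 lines.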

HOP-92 [4] = experiment: Antiproliferative activity against human HOP-92 cells assessed as reduction in cell growth; type: functional; in short: as §1
[5] = molecular target: Serine/threonine-protein kinase B-raf (Homo sapiens, UniProt P15056, V600E); experiment: Inhibition of B-RAF V600E mutant (unknown origin) using […] as substrate incubated for 40 mins in presence of [gamma33P]ATP by scintillation counting based hotspot kinase assay
SK-MEL-5 [6] = experiment: Cytotoxicity against human SK-MEL-5 cells; type: functional
In short: (§3)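 Run in the US NCI 58-cell-line screen covering nine cancer types (leukemia, NSCLC, colon, CNS, melanoma, ovarian, renal, prostate, breast). Five-dose mode gave GI50, TGI and LC50 values for each cell line. In the single-dose pre-screen, % inhibition was taken as 100 minus growth percentage.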

K562 [7] = experiment: Antiproliferative activity against human K562 cells assessed as reduction in cell growth; type: functional; in short: as §1
SNB-75 [8] = experiment: Antiproliferative activity against human SNB-75 cells assessed as total growth inhibition; type: functional; in short: as §1
PC-3 [9] = experiment: Antiproliferative activity against human PC-3 cells assessed as total growth inhibition; type: functional; in short: as §1
SK-MEL-5 [10] = experiment: Antiproliferative activity against human SK-MEL-5 cells assessed as total growth inhibition; type: functional; in short: as §1
MDA-MB-468 [11] = experiment: Antiproliferative activity against human MDA-MB-468 cells assessed as total growth inhibition; type: functional; in short: as §1
[12] = molecular target: Mitogen-activated protein kinase 14 (Homo sapiens) (UniProt Q16539); experiment: Inhibition of MAPK14 (p38 alpha) (unknown origin) at 10 uM using […] as substrate incubated for 40 mins in presence of [gamma33P]ATP by scintillation counting based hotspot kinase assay relative to control
HOP-92 [13] = experiment: Cytotoxicity against human HOP-92 cells; type: functional; in short: as §3
COLO 205 [14] = experiment: Antiproliferative activity against human COLO 205 cells assessed as reduction in cell growth; type: functional; in short: as §1
[15] = molecular target: T1, RAF proto-oncogene serine/threonine-protein kinase (Homo sapiens, UniProt P04049); experiment: Inhibition of RAF1 (unknown origin) using […] as substrate incubated for 40 mins in presence of [gamma33P]ATP by scintillation counting based hotspot kinase assay
In short: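 IC50 from a radiometric assay. Kinase (5–10 mU) is incubated in 25 mM Tris pH 7.5 with 0.02 mM EGTA, 0.66 mg/mL myelin basic protein as substrate, 10 mM magnesium acetate and [γ33P]ATP. Mg-ATP starts the reaction, which runs 40 min at room temperature. It is stopped with 3% phosphoric acid, captured on filtermat, washed and counted by scintillation.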

[16] = tested on: Serine/threonine-protein kinase B-raf (Homo sapiens), P15056 [V600E]; experiment: Inhibition of B-RAF V600E mutant (unknown origin) at 10 uM using […] as substrate incubated for 40 mins in presence of [gamma33P]ATP by scintillation counting based hotspot kinase assay relative to control
COLO 205 [17] = experiment: Antiproliferative activity against human COLO 205 cells assessed as total growth inhibition; type: functional; in short: as §1
[18] = tested on: Panel CNS (Carcinoma cell lines); experiment: Antiproliferative activity against human Panel CNS (6 Carcinoma cell lines) assessed as reduction in mean cell growth; type: functional; in short: as §1
[19] = molecular target: Epidermal growth factor receptor (Homo sapiens) (UniProt P00533); experiment: Inhibition of EGFR (unknown origin) at 10 uM using […] as substrate incubated for 40 mins in presence of [gamma33P]ATP by scintillation counting based hotspot kinase assay relative to control
RXF 393 [20] = experiment: Antiproliferative activity against human RXF 393 cells assessed as total growth inhibition; type: functional; in short: as §1
SNB-75 [21] = experiment: Antiproliferative activity against human SNB-75 cells assessed as reduction in cell growth; type: functional; in short: as §1
[22] = tested on: Panel leukemia (Carcinoma cell lines); experiment: Antiproliferative activity against human Panel leukemia (5 Carcinoma cell lines) assessed as reduction in mean cell growth; type: functional; in short: as §1
SK-MEL-5 [23] = experiment: Antiproliferative activity against human SK-MEL-5 cells assessed as reduction in cell growth; type: functional; in short: as §1
PC-3 [24] = experiment: Antiproliferative activity against human PC-3 cells assessed as reduction in cell growth; type: functional; in short: as §1
[25] = molecular target: T1, RAF proto-oncogene serine/threonine-protein kinase; experiment: Inhibition of RAF1 (unknown origin) at 10 uM using […] as substrate incubated for 40 mins in presence of [gamma33P]ATP by scintillation counting based hotspot kinase assay relative to control
COLO 205 [26] = experiment: Antiproliferative activity against human COLO 205 cells assessed as inhibition of cell growth at 10 uM; type: functional; in short: as §2
K562 [27] = experiment: Cytotoxicity against human k562 cells; type: functional; details: read-out: LC50 (the source's name); in short: as §3
L132 = experiment: Cytotoxicity against human L132 cells assessed as reduction in cell growth at 31.3 to 100 uM relative to control; type: toxicity, cell-based; design: scale not given: the % may be the effect or the level left; details: l132, 100 µM, dose 31.3-100 µM
[28] = molecular target: Tyrosine-protein kinase ABL1 (Homo sapiens) (UniProt P00519); experiment: Inhibition of ABL (unknown origin) at 10 uM using […] as substrate incubated for 40 mins in presence of [gamma33P]ATP by scintillation counting based hotspot kinase assay relative to control
[29] = tested on: Panel ovarian (Carcinoma cell lines); experiment: Antiproliferative activity against human Panel ovarian (7 Carcinoma cell lines) assessed as reduction in mean cell growth; type: functional; in short: as §1
COLO 205 [30] = experiment: Cytotoxicity against human COLO 205 cells; type: functional; in short: as §3
HOP-92 [31] = experiment: Antiproliferative activity against human HOP-92 cells assessed as total growth inhibition; type: functional; in short: as §1
[32] = tested on: Panel melanoma (Carcinoma cell lines); experiment: Antiproliferative activity against human Panel melanoma (9 Carcinoma cell lines) assessed as reduction in mean cell growth; type: functional; in short: as §1
LOX IMVI = experiment: Antiproliferative activity against human LOX IMVI cells assessed as inhibition of cell growth at 10 uM; type: functional; in short: as §2
[33] = tested on: Panel colon (Carcinoma cell lines); experiment: Antiproliferative activity against human Panel colon (7 Carcinoma cell lines) assessed as reduction in mean cell growth; type: functional; in short: as §1
[34] = tested on: Panel renal (Carcinoma cell lines); experiment: Antiproliferative activity against human Panel renal (8 Carcinoma cell lines) assessed as reduction in mean cell growth; type: functional; in short: as §1
MDA-MB-468 [35] = experiment: Antiproliferative activity against human MDA-MB-468 cells assessed as reduction in cell growth; type: functional; in short: as §1
HCT-15 [36] = experiment: Antiproliferative activity against human HCT-15 cells assessed as total growth inhibition; type: functional; in short: as §1
Homo sapiens = species on record: Homo sapiens; experiment: Inhibition of ABL […] mutant (unknown origin) at 10 uM using […] as substrate incubated for 40 mins in presence of [gamma33P]ATP by scintillation counting based hotspot kinase assay relative to control
RXF 393 [37] = experiment: Antiproliferative activity against human RXF 393 cells assessed as reduction in cell growth; type: functional; in short: as §1
[38] = molecular target: Serine/threonine-protein kinase B-raf (Homo sapiens) (UniProt P15056); experiment: Inhibition of B-RAF (unknown origin) at 10 uM using […] as substrate incubated for 40 mins in presence of [gamma33P]ATP by scintillation counting based hotspot kinase assay relative to control
[39] = Antiproliferative activity against human Panel NCI-58 (58 Carcinoma cell lines) assessed as reduction in mean cell growth at 10 uM; type: functional; design: scale not given: the % may be the effect or the level left; in short: as §2
NCI/ADR-RES [40] = experiment: Cytotoxicity against human NCI/ADR-RES cells; type: functional; in short: as §3
MDA-MB-468 [41] = experiment: Cytotoxicity against human MDA-MB-468 cells; type: functional; details: read-out: LC50 (the source's name); in short: as §3
PC-3 [42] = experiment: Cytotoxicity against human PC-3 cells; type: functional; in short: as §3
SNB-75 [43] = experiment: Cytotoxicity against human SNB-75 cells; type: functional; details: read-out: LC50 (the source's name); in short: as §3
NCI/ADR-RES [44] = experiment: Antiproliferative activity against human NCI/ADR-RES cells assessed as reduction in cell growth; type: functional; in short: as §1
[45] = Antiproliferative activity against human Panel non-small cell lung cancer (8 Carcinoma cell lines) assessed as reduction in mean cell growth; type: functional; details: Non-small cell lung cancer cell line; in short: as §1
RXF 393 [46] = experiment: Cytotoxicity against human RXF 393 cells; type: functional; in short: as §3
HCT-15 [47] = experiment: Cytotoxicity against human HCT-15 cells; type: functional; details: read-out: LC50 (the source's name); in short: as §3
NCI/ADR-RES [48] = experiment: Antiproliferative activity against human NCI/ADR-RES cells assessed as total growth inhibition; type: functional; in short: as §1
[49] = tested on: Panel prostate (Carcinoma cell lines); experiment: Antiproliferative activity against human Panel prostate (2 Carcinoma cell lines) assessed as reduction in mean cell growth; type: functional; in short: as §1

T1 sequence (P04049 whole entry): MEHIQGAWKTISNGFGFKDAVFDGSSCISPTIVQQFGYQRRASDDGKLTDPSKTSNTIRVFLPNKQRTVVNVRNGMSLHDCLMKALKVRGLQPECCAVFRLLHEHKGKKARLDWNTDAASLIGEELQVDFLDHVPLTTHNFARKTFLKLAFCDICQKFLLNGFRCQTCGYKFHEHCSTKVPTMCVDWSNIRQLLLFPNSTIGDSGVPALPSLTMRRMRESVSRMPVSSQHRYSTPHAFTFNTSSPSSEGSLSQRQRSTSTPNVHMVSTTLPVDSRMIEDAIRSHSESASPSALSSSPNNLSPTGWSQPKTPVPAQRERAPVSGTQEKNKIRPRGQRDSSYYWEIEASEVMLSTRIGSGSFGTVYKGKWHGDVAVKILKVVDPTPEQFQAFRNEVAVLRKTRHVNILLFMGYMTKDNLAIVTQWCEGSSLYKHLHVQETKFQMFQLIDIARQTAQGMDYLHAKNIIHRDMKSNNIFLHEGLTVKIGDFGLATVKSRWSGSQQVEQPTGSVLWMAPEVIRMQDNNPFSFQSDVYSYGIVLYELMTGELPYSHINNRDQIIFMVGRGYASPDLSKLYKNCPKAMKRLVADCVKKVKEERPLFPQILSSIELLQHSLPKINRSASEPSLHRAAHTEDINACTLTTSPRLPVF
Serine/threonine-protein kinase B-raf, sequence (P15056 2-766 V600E limits assumed): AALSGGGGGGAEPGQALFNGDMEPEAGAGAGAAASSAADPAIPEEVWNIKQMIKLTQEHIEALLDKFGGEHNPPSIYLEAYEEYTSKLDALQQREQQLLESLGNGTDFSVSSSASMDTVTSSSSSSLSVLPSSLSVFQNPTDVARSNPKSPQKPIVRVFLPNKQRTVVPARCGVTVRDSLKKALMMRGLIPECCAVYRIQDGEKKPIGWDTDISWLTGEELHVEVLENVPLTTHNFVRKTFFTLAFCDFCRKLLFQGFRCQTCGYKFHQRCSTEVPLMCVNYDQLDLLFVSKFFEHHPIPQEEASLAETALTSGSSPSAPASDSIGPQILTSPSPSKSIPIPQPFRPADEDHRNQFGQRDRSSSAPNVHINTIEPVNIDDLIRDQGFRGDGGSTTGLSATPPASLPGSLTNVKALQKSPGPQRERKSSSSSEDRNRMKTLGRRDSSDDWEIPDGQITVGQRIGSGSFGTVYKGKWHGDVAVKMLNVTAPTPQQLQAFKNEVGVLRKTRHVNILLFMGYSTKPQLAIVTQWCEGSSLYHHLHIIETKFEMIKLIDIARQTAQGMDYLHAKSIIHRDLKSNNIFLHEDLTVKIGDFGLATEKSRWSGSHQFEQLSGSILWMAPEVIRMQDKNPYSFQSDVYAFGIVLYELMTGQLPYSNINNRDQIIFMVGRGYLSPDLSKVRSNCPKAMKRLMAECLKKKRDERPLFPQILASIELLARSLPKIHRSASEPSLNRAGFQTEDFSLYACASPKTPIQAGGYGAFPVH
Epidermal growth factor receptor (Homo sapiens), sequence (P00533 whole entry): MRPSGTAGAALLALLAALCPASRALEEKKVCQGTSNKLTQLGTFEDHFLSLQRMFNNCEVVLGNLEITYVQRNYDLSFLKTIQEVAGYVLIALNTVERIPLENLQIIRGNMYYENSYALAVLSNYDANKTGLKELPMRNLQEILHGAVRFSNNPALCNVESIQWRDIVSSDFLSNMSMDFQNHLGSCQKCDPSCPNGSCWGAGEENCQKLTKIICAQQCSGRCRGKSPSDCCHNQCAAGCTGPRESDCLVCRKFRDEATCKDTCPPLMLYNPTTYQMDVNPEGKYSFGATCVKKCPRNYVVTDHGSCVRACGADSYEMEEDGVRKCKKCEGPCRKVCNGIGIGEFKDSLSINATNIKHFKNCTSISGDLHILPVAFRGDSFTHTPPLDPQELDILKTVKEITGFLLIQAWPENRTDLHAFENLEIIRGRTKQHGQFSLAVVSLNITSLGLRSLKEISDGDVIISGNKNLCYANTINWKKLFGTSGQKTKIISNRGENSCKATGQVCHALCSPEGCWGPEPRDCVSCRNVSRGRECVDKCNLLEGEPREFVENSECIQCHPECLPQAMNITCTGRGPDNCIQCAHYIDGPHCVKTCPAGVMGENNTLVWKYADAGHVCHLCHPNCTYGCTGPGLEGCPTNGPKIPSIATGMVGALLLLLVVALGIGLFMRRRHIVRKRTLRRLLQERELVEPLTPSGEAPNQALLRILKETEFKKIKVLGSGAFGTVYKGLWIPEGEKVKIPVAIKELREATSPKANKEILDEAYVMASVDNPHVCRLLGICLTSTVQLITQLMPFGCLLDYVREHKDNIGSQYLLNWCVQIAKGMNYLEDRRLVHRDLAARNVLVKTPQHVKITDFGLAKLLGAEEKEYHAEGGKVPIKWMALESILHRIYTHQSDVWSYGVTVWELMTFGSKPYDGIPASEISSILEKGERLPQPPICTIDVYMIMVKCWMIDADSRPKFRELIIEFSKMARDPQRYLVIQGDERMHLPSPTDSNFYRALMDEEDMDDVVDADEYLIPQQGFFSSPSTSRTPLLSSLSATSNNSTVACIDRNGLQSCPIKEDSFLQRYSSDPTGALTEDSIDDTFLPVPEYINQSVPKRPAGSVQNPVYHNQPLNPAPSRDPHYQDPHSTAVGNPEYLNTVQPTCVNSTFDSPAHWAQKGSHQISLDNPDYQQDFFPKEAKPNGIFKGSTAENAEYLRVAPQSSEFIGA
Tyrosine-protein kinase ABL1 (Homo sapiens), sequence (P00519 whole entry): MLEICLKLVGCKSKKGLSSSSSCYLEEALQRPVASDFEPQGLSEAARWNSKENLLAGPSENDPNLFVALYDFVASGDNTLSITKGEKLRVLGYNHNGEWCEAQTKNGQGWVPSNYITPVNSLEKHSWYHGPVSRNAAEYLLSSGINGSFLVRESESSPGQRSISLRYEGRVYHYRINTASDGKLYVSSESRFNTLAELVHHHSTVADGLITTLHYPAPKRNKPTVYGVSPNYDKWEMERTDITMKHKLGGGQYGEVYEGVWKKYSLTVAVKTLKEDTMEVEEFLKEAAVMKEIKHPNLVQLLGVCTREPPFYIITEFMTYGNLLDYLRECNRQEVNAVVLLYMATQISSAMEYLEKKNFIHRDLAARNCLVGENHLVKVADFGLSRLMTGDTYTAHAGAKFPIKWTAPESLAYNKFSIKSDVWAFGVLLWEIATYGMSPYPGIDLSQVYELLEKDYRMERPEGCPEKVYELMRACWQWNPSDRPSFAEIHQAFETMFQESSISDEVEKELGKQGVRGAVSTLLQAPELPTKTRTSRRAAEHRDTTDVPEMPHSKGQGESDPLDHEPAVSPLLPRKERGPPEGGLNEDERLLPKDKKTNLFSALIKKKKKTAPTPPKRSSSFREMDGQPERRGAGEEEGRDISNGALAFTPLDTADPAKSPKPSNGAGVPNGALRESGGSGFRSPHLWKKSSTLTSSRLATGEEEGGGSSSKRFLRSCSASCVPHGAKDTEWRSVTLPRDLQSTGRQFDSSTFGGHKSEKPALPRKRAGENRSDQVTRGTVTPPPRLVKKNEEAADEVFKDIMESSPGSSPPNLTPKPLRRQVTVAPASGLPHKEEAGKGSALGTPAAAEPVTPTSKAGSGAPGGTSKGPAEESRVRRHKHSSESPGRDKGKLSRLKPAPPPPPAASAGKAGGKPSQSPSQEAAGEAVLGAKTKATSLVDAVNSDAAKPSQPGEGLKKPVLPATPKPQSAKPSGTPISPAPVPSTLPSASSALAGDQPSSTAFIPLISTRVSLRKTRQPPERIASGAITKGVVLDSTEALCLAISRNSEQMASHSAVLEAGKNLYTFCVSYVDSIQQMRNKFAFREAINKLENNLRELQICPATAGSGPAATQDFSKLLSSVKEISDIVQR
Serine/threonine-protein kinase B-raf (Homo sapiens), sequence (P15056 whole entry): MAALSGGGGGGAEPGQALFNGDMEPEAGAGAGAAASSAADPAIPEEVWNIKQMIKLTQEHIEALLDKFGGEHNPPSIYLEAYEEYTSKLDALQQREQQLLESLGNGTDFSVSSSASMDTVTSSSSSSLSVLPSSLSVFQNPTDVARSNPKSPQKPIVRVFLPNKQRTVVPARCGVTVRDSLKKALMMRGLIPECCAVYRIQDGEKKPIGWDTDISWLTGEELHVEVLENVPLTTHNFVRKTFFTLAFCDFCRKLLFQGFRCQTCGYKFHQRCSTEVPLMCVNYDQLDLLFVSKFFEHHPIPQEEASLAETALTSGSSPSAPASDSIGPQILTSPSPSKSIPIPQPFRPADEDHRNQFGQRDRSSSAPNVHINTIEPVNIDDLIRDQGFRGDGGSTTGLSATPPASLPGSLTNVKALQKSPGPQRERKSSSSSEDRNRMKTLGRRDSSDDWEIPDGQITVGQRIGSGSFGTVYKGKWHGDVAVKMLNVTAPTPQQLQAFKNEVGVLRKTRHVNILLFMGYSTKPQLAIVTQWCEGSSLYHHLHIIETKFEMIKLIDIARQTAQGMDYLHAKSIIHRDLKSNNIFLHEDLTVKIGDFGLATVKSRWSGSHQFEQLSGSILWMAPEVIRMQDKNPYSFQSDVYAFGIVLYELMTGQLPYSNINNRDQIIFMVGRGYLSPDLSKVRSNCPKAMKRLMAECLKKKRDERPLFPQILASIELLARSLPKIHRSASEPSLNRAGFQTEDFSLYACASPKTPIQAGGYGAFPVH
Mitogen-activated protein kinase 14 (Homo sapiens), sequence (Q16539 whole entry): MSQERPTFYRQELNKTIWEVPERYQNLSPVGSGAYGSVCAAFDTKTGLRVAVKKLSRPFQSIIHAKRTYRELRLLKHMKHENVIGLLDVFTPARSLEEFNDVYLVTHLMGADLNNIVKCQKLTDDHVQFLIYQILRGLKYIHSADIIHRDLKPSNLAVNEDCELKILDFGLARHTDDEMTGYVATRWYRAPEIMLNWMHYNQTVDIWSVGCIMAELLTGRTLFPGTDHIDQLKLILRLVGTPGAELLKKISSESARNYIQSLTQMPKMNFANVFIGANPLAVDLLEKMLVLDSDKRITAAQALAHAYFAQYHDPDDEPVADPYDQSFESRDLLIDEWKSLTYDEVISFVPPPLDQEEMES
Serine/threonine-protein kinase B-raf (Homo sapiens), P15056 [V600E], sequence (P15056 whole entry V600E): as the sequence (P15056 whole entry) above, with V600E counted along it

## COc1cccc(-c2nn(-c3ccccc3)cc2-c2ccnc(NCCCNC(=O)Nc3ccc(Cl)c(Cl)c3)c2)c1
K562 [1]
  TGI: 5.85 µM
[2]
  GI50: 2.69 µM
HCT-15 [3]
  GI50: 2.4 µM
HCC 2998
  inhibition at 10 µM: 162%
HOP-92 [4]
  GI50: 2.32 µM
[5]
  IC50: 0.77 µM
SK-MEL-5 [6]
  LC50: 6.3 µM
K562 [7]
  GI50: 2.38 µM
SNB-75 [8]
  TGI: 19.2 µM
PC-3 [9]
  TGI: 22.4 µM
SK-MEL-5 [10]
  TGI: 3.32 µM
MDA-MB-468 [11]
  TGI: 4.34 µM
[12]
  inhibition: 45.8%
HOP-92 [13]
  LC50: 71 µM
COLO 205 [14]
  GI50: 1.87 µM
[15]
  IC50: 1.5 µM
[16]
  inhibition: 90.4%
COLO 205 [17]
  TGI: 3.82 µM
[18]
  GI50: 2.93 µM
[19]
  inhibition: 3.38%
RXF 393 [20]
  TGI: 4.87 µM
SNB-75 [21]
  GI50: 2.52 µM
[22]
  GI50: 2.31 µM
SK-MEL-5 [23]
  GI50: 1.75 µM
PC-3 [24]
  GI50: 3.96 µM
[25]
  inhibition: 87.7%
COLO 205 [26]
  inhibition at 10 µM: 145%
K562 [27]
  CC50: 100 µM
L132
  Activity: 50%
[28]
  inhibition: 7.7%
[29]
  GI50: 3.74 µM
COLO 205 [30]
  LC50 (lethal concentration 50%): 7.8 µM
HOP-92 [31]
  TGI: 7.68 µM
[32]
  GI50: 1.89 µM
LOX IMVI
  inhibition at 10 µM: 192%
[33]
  GI50: 2.44 µM
[34]
  GI50: 3.14 µM
MDA-MB-468 [35]
  GI50: 1.92 µM
HCT-15 [36]
  TGI: 6.66 µM
Homo sapiens
  inhibition: 6.38%
RXF 393 [37]
  GI50: 1.8 µM
[38]
  inhibition: 56.9%
[39]
  Activity: 104.1%
NCI/ADR-RES [40]
  LC50: 86.9 µM
MDA-MB-468 [41]
  CC50: 9.82 µM
PC-3 [42]
  LC50: 100 µM
SNB-75 [43]
  CC50: 100 µM
NCI/ADR-RES [44]
  GI50: 2.19 µM
[45]
  GI50: 3.51 µM
RXF 393 [46]
  LC50: 23 µM
HCT-15 [47]
  CC50: 29.1 µM
NCI/ADR-RES [48]
  TGI: 5.39 µM
[49]
  GI50: 4.71 µM
